≈ marks a conversion by molar mass, not a printed value. Calls of active or inactive are those of the source. The calls are words filed in the database; no cut-off is given here.

The test system of one data set is CCRF-CEM. In words: Cytotoxicity against human CCRF-CEM cells assessed as growth inhibition. The data set is classed as functional. The settings on record: read-out: ID50 (the source's name).
For data set [1], the system named is L1210. As to the kind of experiment: Antitumor activity against mouse L1210 cells allografted in mouse assessed as increase in life span at 0.18 mg/kg, sc administered daily up to death started on day 5 post tumor implantation relative to control. The settings on record: 120 h, route subcutaneous. The data set is classed as functional.
The test system of the next data set is Mus musculus. As to the kind of experiment: Toxicity in mouse allografted with mouse L1210 cells at 15 to 525 mg/kg, ip qd administered every 3 days for 7 days. The data set is classed as organism-based. Further details: dose 15-525 mg/kg, route intraperitoneal. The conditions noted are these: in vivo. The gist of the method:
(§1)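 Mice inoculated ip with 10^5 L1210 cells on day 0. Test agents injected ip in 10% Tween 80 on days 1, 4 and 7; doses 15 to 525 mg/kg. Positive control given as disodium salt in aqueous solution. Test groups of 5, control groups of 10-15. Median survival scored; %ILS = 100 × (T − C)/C.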

For data set [2], the system named is L1210. In words: Antitumor activity against mouse L1210 cells allografted in mouse assessed as increase in life span at 15 to 525 mg/kg, ip qd administered every 3 days for 7 days. The data set is classed as functional, organism-based. The gist of the method: as §1
Data set [3] relates to L1210. In words: Antitumor activity against mouse L1210 cells allografted in mouse assessed as increase in life span at 225 mg/kg, ip qd administered every 3 days for 7 days relative to control. The class given is functional. The conditions noted are these: route intraperitoneal. Summed up: (§2)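 L1210 cells (10^5) implanted ip in mice on day 0. Compounds given ip in 10% Tween 80 on days 1, 4 and 7, at doses from 15 to 525 mg/kg. Methotrexate was given as the disodium salt in aqueous solution. Groups had 5 treated and 10-15 control animals. %ILS = 100 × (T − C)/C, where T and C are median survival days of treated and control mice.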

Data set [4] deals with Dihydrofolate reductase (Lactobacillus casei) (UniProt P00381). As to the kind of experiment: Inhibition of methotrexate-resistant Lactobacillus casei ATCC 7469 dihydrofolate reductase. The settings on record: Lacticaseibacillus casei.
Data set [5] deals with L1210. In words: Antitumor activity against mouse L1210 cells allografted in mouse assessed as median survival time at 525 mg/kg, ip qd administered every 3 days for 7 days. The settings on record: route intraperitoneal. The class given is functional. Summed up: (§3)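 Mice were inoculated ip with 10^5 L1210 leukemia cells on day 0. Dosing was ip on days 1, 4 and 7 in 10% Tween 80, with the methotrexate disodium salt in water, over 15–525 mg/kg. Survival was recorded in days as the range and median per group, with 5 treated and 10-15 untreated controls.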

Data set [6] relates to L1210. As to the kind of experiment: Antitumor activity against mouse L1210 cells allografted in mouse assessed as increase in life span at 350 mg/kg, ip qd administered every 3 days for 7 days relative to control. The data set is classed as functional. The settings on record: route intraperitoneal. The gist of the method:
as §2

In data set [7] the test system is L1210. In words: Antitumor activity against mouse L1210 cells allografted in mouse assessed as increase in life span at 150 mg/kg, ip qd administered every 3 days for 7 days relative to control. The class given is functional. The conditions noted are these: route intraperitoneal. Summed up: as §2
For data set [8], the system named is L1210. In words: Antitumor activity against mouse L1210 cells allografted in mouse assessed as median survival time at 350 mg/kg, ip qd administered every 3 days for 7 days. The data set is classed as functional. The settings on record: route intraperitoneal. The gist of the method: as §3
The subject of data set [9] is L1210. In words: Antitumor activity against mouse L1210 cells allografted in mouse assessed as increase in life span at 525 mg/kg, ip qd administered every 3 days for 7 days relative to control. The conditions noted are these: route intraperitoneal. The class given is functional. The gist of the method: as §2
Data set [10] has as its system Serum. In words: Prodrug conversion in rat whole serum assessed as formation of methotrexate at 0.006 g measured up to 24 hrs by TLC analysis. The class given is ADME. The gist of the method:
(§4)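 Fresh rat serum 0.9 mL plus compound 0.006 g in 0.1 mL Me2SO, incubated at 37 °C with gentle shaking for up to 24 h. Cooled on ice, diluted 1.5-fold with methanol to precipitate protein, centrifuged. Supernatant run on fluorescent cellulose TLC developed with 0.5 M phosphate buffer pH 7.4 to detect parent compound and metabolites.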

Data set [11] concerns L1210. As to the kind of experiment: Antitumor activity against mouse L1210 cells allografted in mouse assessed as median survival time at 150 mg/kg, ip qd administered every 3 days for 7 days. The conditions noted are these: route intraperitoneal. The data set is classed as functional. The gist of the method:
as §3

Data set [12] deals with L1210. As to the kind of experiment: Antitumor activity against mouse L1210 cells allografted in mouse assessed as median survival time at 225 mg/kg, ip qd administered every 3 days for 7 days. The class given is functional. The settings on record: route intraperitoneal. The gist of the method: as §3
Data set [13] relates to L1210. As to the kind of experiment: Antitumor activity against mouse L1210 cells allografted in mouse assessed as increase in life span at 7 mg/kg, sc administered daily up to death started on day 5 post tumor implantation relative to control. The class given is functional. The conditions noted are these: 120 h, route subcutaneous.
The test system of data set [14] is L1210. In words: Antitumor activity against mouse L1210 cells allografted in mouse assessed as median survival time at 200 mg/kg, ip qd administered every 3 days for 7 days. The class given is functional. The conditions noted are these: route intraperitoneal. Summed up:
as §3

Data set [15] concerns L1210. In words: Antitumor activity against mouse L1210 cells allografted in mouse assessed as median survival time at 50 mg/kg, ip qd administered every 3 days for 7 days. The settings on record: route intraperitoneal. The class given is functional. The gist of the method: as §3
In another data set the test system is Plasma. As to the kind of experiment: Prodrug conversion in mouse plasma assessed as formation of methotrexate at 100 mg/kg, ip measured after 6 to 24 hrs by TLC analysis. The class given is ADME, organism-based. Set-up: dose 100 mg/kg, route intraperitoneal. The settings on record: in vivo. Summed up:
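Normal mice received a single ip dose of 100 mg/kg in 10% Tween 80. One animal was killed at 6 h and one at 24 h. Blood was taken by ocular puncture with a heparinized syringe and the red cells spun down. Plasma 0.2 mL was cooled on ice and diluted with methanol 0.4 mL to precipitate protein, then centrifuged. Analysed by cellulose TLC developed in 0.5 M phosphate buffer pH 7.4.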

A short description of data set [16]: Cytotoxicity against RBL cells assessed as growth inhibition. The data set is classed as functional. The conditions noted are these: Rattus norvegicus, read-out: ID50 (the source's name).
Data set [17] deals with L1210. As to the kind of experiment: Antitumor activity against mouse L1210 cells allografted in mouse assessed as median survival time at 100 mg/kg, ip qd administered every 3 days for 7 days. The class given is functional. The settings on record: route intraperitoneal. Summed up: as §3
Data set [18] concerns L1210. As to the kind of experiment: Antitumor activity against mouse L1210 cells allografted in mouse assessed as increase in life span at 50 mg/kg, ip qd administered every 3 days for 7 days relative to control. The class given is functional. The settings on record: route intraperitoneal. Summed up: as §2
The test system of a further data set is Liver. As to the kind of experiment: Prodrug conversion in mouse liver assessed as formation of methotrexate at 100 mg/kg, ip measured after 6 to 24 hrs by TLC analysis. The data set is classed as ADME, organism-based. Set-up: dose 100 mg/kg, route intraperitoneal. The conditions noted are these: in vivo.
In data set [19] the test system is L1210. As to the kind of experiment: Antitumor activity against mouse L1210 cells allografted in mouse assessed as increase in life span at 200 mg/kg, ip qd administered every 3 days for 7 days relative to control. The data set is classed as functional. The conditions noted are these: route intraperitoneal. Summed up:
as §2

The test system of data set [20] is L1210. In words: Antitumor activity against mouse L1210 cells allografted in mouse assessed as median survival time at 400 mg/kg, ip qd administered every 3 days for 7 days. The data set is classed as functional. The conditions noted are these: route intraperitoneal. Summed up:
as §3

Data set [21] deals with L1210. In words: Antitumor activity against mouse L1210 cells allografted in mouse assessed as increase in life span at 400 mg/kg, ip qd administered every 3 days for 7 days relative to control. The data set is classed as functional. The conditions noted are these: route intraperitoneal. The gist of the method:
as §2

Data set [22] concerns L1210. In words: Antitumor activity against mouse L1210 cells allografted in mouse assessed as median survival time at 25 mg/kg, ip qd administered every 3 days for 7 days. The class given is functional. The settings on record: route intraperitoneal. Summed up: as §3
The test system of data set [23] is L1210. As to the kind of experiment: Antitumor activity against mouse L1210 cells allografted in mouse assessed as increase in life span at 25 mg/kg, ip qd administered every 3 days for 7 days relative to control. The data set is classed as functional. The conditions noted are these: route intraperitoneal. Summed up: as §2
Data set [24] has as its system L1210. As to the kind of experiment: Antitumor activity against mouse L1210 cells allografted in mouse assessed as increase in life span at 100 mg/kg, ip qd administered every 3 days for 7 days relative to control. The class given is functional. The settings on record: route intraperitoneal. Summed up: as §2
The test system of data set [25] is Serum. As to the kind of experiment: Prodrug conversion in rat whole serum assessed as formation of methotrexate measured after 1 hr by TLC analysis. The class given is ADME. The gist of the method: as §4

Dihydrofolate reductase (Lactobacillus casei), sequence (P00381 whole entry): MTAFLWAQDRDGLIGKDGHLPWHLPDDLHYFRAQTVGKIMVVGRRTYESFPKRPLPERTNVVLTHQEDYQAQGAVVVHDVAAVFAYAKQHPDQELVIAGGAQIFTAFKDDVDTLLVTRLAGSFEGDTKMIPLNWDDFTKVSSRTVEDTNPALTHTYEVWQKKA

As to `CCCCCCNC(=O)CC[C@H](NC(=O)c1ccc(N(C)Cc2cnc3nc(N)nc(N)c3n2)cc1)C(=O)NCCCCCC`, in the data set on CCRF-CEM, the IC50 amounted to 10 µg/mL (≈ 16.1 µM).
Take `Nc1nc(N)c2nc(CNc3ccc(C(=O)N[C@@H](CCC(=O)O)C(=O)O)cc3)cnc2n1` [AMINOPTERIN]: the ILS at 0.18 mg/kg in the data set on L1210 [1] amounted to 30%.
Take `CN(C)CCCNC(=O)CC[C@H](NC(=O)c1ccc(N(C)Cc2cnc3nc(N)nc(N)c3n2)cc1)C(=O)NCCCN(C)C`: the Activity entry in the data set on Mus musculus is recorded as “Toxic”. For the same molecule, the outcome in the data set with L1210 [2] was inactive.
The like results for `CN(Cc1cnc2nc(N)nc(N)c2n1)c1ccc(C(=O)N[C@@H](CCC(=O)N2CCCC2)C(=O)N2CCCC2)cc1` were, in that order, “Toxic” and “inactive”.
Turning to `CCC(C)NC(=O)CC[C@H](NC(=O)c1ccc(N(C)Cc2cnc3nc(N)nc(N)c3n2)cc1)C(=O)NC(C)CC` (some centres undefined), in the data set with CCRF-CEM, the IC50 was over 10 µg/mL.
With `CCCNC(=O)CC[C@H](NC(=O)c1ccc(N(C)Cc2cnc3nc(N)nc(N)c3n2)cc1)C(=O)NCCC`, in the data set with L1210 [3], the ILS at 225 mg/kg was 27%. The same molecule had an ID50 in [4] of 1.8 ×10⁻⁷ M. Besides, the MST in the data set on L1210 [5] was determined as 13 days; in the data set with L1210 [8], 13 days; with L1210 [11], 11 days; in the data set with L1210 [12] it was 14 days. In the data set on L1210 [6], the ILS at 350 mg/kg came to 18%. Besides, the ILS at 150 mg/kg with L1210 [7] was determined as 0%. In the data set on L1210 [9], the ILS at 525 mg/kg was found to be 18%. Also, the Drug metabolism result with Serum [10] is recorded as “metabolite_notdetected”. Besides, the IC50 in the data set with CCRF-CEM stood at 7 µg/mL (≈ 13 µM).
As for `Nc1nc(N)c2nc(CNc3ccc(C(=O)N[C@@H](CCC(=O)NCc4ccccc4)C(=O)NCc4ccccc4)cc3)cnc2n1`, in the data set with L1210 [13], the ILS at 7 mg/kg was found to be 30%.
On to `CN(Cc1cnc2nc(N)nc(N)c2n1)c1ccc(C(=O)N[C@@H](CCC(=O)NCc2ccccc2)C(=O)NCc2ccccc2)cc1`, for which the MST turned out to be 9 days with L1210 [14]; 13 days in the data set with L1210 [15]; 13 days with L1210 [17]; 8 days with L1210 [20]; 15 days with L1210 [11]; 12 days in the data set on L1210 [22]. Moreover, the Drug metabolism entry with Plasma is recorded as “metabolite_detected”; in the data set with Liver it was “metabolite_detected”; in the data set on Serum [10], “metabolite_notdetected”. For the same molecule, the IC50 in [16] stood at 2.5 µg/mL (≈ 3.95 µM); with CCRF-CEM, 7.6 µg/mL (≈ 12 µM). The ILS at 50 mg/kg in the data set with L1210 [18] was 44%. Moreover, the ILS at 200 mg/kg in the data set with L1210 [19] turned out to be 0%. Moreover, the ILS at 150 mg/kg in the data set with L1210 [7] was determined as 66%. For the same molecule, the ILS at 400 mg/kg in the data set on L1210 [21] is -11%. Further, in the data set with L1210 [23], the ILS at 25 mg/kg was found to be 33%. The ILS at 100 mg/kg in the data set with L1210 [24] came out at 44%.
Regarding `CCCCOC(=O)CC[C@H](NC(=O)c1ccc(N(C)Cc2cnc3nc(N)nc(N)c3n2)cc1)C(=O)OCCCC`, in the data set on Serum [25], the Drug metabolism result is reported as “metabolite_detected”. This molecule showed an ID50 in data set [4] of 5 ×10⁻⁷ M. Also, in the data set with CCRF-CEM, the IC50 is 0.032 µg/mL (≈ 0.0565 µM).
